Experimental data reported in ChEMBL document CHEMBL1126711, “The synthesis of novel GABA uptake inhibitors. 1. Elucidation of the structure-activity studies leading to the choice of (R)-1-[4,4-bis(3-methyl-2-thienyl)-3-butenyl]-3-piperidinecarboxylic acid (tiagabine) as an anticonvulsant drug candidate” (J Med Chem, 1993).

Key:
Mus musculus [1] = test: In vivo anticonvulsant effect of DMCM-induced clonic seizures in mice at 15 mg/kg intraperitoneal dose expressed as effective dose; assay type: functional; settings: ip
Outline: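 Mice; test compound given ip. Clonic seizures induced with DMCM at 15 mg/kg ip. Inhibition of clonic seizures scored by observation, and ED50 expressed in mg/kg.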

[2] = In vitro inhibition of [3H]GABA uptake in rat synaptosomes; assay type: functional, subcellular, Brain
Outline: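 Rat forebrain homogenized in ice-cold 0.32 M sucrose, spun 10 min at 600g at 4 °C, and the pellet resuspended in pH 7.4 Na/K/Ca/Mg phosphate-glucose buffer. Synaptosomes (0.1 mg protein) preincubated with test substance 8 min at 30 °C. [3H]GABA (final 0.9 nM) plus unlabeled GABA (final 0.9 nM) then added for a further 8 min, followed by filtration. Uptake in the presence of 500 μM nipecotic acid subtracted. IC50 is the mean of 3–7 determinations ± SE.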

Mus musculus [3] = species: Mus musculus; test: Anticonvulsant effect of DMCM-induced seizures in mice expressed as effective dose
[4] = Lipophilicity measured as partition between octanol and pH 7.4 buffer; assay type: physicochemical; settings: octanol/pH 7.4 buffer

Compound	ED50 (Mus musculus [1]) [mg/kg]	IC50 [2] [nM]	further results
Cl.Cn1cccc1/C(=C\CCN1CCC=C(C(=O)O)C1)c1ccccc1	1.8	130	
Cc1ccsc1/C(=C\CCN1CCC[C@@H](C(=O)O)C1)c1cccs1		690	
Cc1ccsc1C(=CCCN1CCCC(C(=O)O)C1)c1sccc1C.Cl (configuration not stated)	2.6	87	
Cc1ccccc1C(=CCCN1CCC[C@H](C(=O)O)C1)c1ccccc1C.Cl	1.3		
Cc1ccccc1/C(=C/CCN1CCC[C@H](C(=O)O)C1)c1sccc1C.Cl	1.2		
Cc1ccsc1/C(=C\CCN1CCC[C@H](C(=O)O)C1)c1c(C)cccc1C		247	
Cc1ccsc1/C(=C\CCN1CCC[C@H](C(=O)O)C1)c1cccs1.Cl	2.5	60	
Cc1ccc(/C(=C/CCN2CCC[C@H](C(=O)O)C2)c2sccc2C)c(C)c1		264	
O=C(O)C1CCCN(CCOC(c2ccccc2)c2ccccc2)C1 (configuration not stated)		1370	
Cc1ccccc1/C(=C/CCN1CCC=C(C(=O)O)C1)c1sccc1C.Cl	1.9	130	
Cc1ccsc1C(=CCCN1CCC=C(C(=O)O)C1)c1sccc1C.Cl	1.8	138	
COc1ccc(C(OCCN2CCCC(C(=O)O)C2)c2ccc(OC)cc2)cc1 (configuration not stated)		> 3000	
Cl.O=C(O)C1CCCN(CCC=C(c2ccccc2)c2ccccc2)C1 (configuration not stated)	3.1	330	
Cc1ccsc1/C(=C\CCN1CCCC(C(=O)O)C1)c1ccccc1 (configuration not stated)		290	
Cc1ccsc1/C(=C\CCN1CCC=C(C(=O)O)C1)c1cccs1.Cl	2.1	112	
O=C(O)[C@H]1CCCN(CCC=C2c3ccccc3-c3ccccc32)C1		1920	
Cc1cc(Cl)ccc1/C(=C/CCN1CCC=C(C(=O)O)C1)c1sccc1C		300	
Cc1ccccc1C(OCCN1CCCC(C(=O)O)C1)c1ccccc1C (configuration not stated)		388	
O=C(O)C1=CCCN(CC/C=C(/c2ccccc2)c2cccs2)C1		265	
Cc1ccsc1/C(=C\CCN1CCC=C(C(=O)O)C1)c1ccc(Cl)cc1Cl		320	
Cc1ccsc1/C(=C\CCN1CCC=C(C(=O)O)C1)c1cc(Cl)cc(Cl)c1		1860	
Cc1ccsc1/C(=C\CCN1CCC=C(C(=O)O)C1)c1ccc(Cl)cc1		848	
O=C(O)C1CCCN(CCC=C(c2cccs2)c2cccs2)C1 (configuration not stated)		256	
Cl.O=C(O)C1=CCCN(CCC=C(c2ccccc2)c2ccccc2)C1	3.6	341	
Cc1ccsc1C(=CCCN1CCC[C@H](C(=O)O)C1)c1sccc1C		218	
CN1C(=O)CN=C(c2ccccc2)c2cc(Cl)ccc21 [DIAZEPAM]			ED50 (Mus musculus [3]): 2.5 mg/kg
Cc1ccsc1C(=CCCN1CCC[C@@H](C(=O)O)C1)c1sccc1C.Cl [TIAGABINE HYDROCHLORIDE]	1.2	67	logD [4]: 1.59
